Laboratory results from ChEMBL document CHEMBL1139252, “Inhibition of purple acid phosphatase with alpha-alkoxynaphthylmethylphosphonic acids” (Bioorg Med Chem Lett, 2009).
Calls of active or inactive are those of the source. The rule behind the calls is not given here.

Key:
[1] = species on record: Homo sapiens; experiment: Inhibition of human PAP
[2] = target: T1, Fe(3+)-Zn(2+) purple acid phosphatase (Phaseolus vulgaris) (UniProt P80366); experiment: Inhibition of red kidney bean PAP at pH 6.2
T1 sequence (whole entry): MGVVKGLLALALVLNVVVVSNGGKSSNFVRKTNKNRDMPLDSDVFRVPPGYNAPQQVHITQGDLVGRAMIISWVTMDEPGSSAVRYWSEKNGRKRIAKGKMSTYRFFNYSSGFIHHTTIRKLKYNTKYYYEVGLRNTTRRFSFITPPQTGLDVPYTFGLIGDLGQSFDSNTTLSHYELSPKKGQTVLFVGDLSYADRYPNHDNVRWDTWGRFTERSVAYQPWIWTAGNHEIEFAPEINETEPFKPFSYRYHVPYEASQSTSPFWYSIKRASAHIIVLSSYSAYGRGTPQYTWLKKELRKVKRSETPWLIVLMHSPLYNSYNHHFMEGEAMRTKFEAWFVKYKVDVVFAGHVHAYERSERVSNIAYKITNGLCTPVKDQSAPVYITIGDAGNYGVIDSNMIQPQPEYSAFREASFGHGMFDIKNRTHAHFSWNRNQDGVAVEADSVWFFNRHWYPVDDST
Outline: (§1)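 Each enzyme was run at its own pH optimum: red kidney bean PAP at pH 6.2 and pig PAP at pH 4.9. IC50 values were determined experimentally. Separate inhibition constants were derived for binding to the free enzyme and to the enzyme–substrate complex.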

[3] = species on record: Sus scrofa; experiment: Inhibition of pig PAP at pH 4.9; outline: as §1
[4] = species on record: Sus scrofa; experiment: Activity of pig PAP at pH 4.9

Structure (SMILES)	logIC50 [2]	Kic [3]	Kiuc [3]	logIC50 [3]	Km [4]	Kic [2]	Kiuc [2]	Activity [1]
O=P(O)(O)C(O)c1cccc2ccccc12 (configuration not stated)	0.7	–	–	–	–	–	–	inactive
O=P(O)(O)Cc1cccc2ccccc12	> 0.845	–	–	–	–	–	–	–
CCCCCCOC(c1cccc2ccccc12)P(=O)(O)O (racemic)	0	–	–	-0.37	2650 µM	1.47 mM	1.43 mM	–

Further lines, with some results ahead:

logIC50 [2]	Kic [3]	Kiuc [3]	logIC50 [3]	Km [4]	Kic [2]	Kiuc [2]	Structure (SMILES)	Activity [1]
-2.1	0.017 mM	0.02 mM	-1.7	1130 µM	0.004 mM	0.03 mM	CCCCCCCCCCOC(c1cccc2ccccc12)P(=O)(O)O (racemic)	–
-1	0.023 mM	0.044 mM	-1.5	1500 µM	0.05 mM	0.129 mM	CCCCCCCCOC(c1cccc2ccccc12)P(=O)(O)O (racemic)	–
